Source: PubChem BioAssay
Rows were chosen to be rich in hits. Some 3.1% of all compounds tested hit in one or more screens of this group.
F508del corr: correctors of CFTR F508del function in bronchial epithelial cells; CFBE cells, YFP halide quenching; stimulated with forskolin plus potentiator P3; % fluorescence drop versus neutral controls; activity (quench increase), % at 7.58 µM; 0.36% of 350,000 active;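 active means mean added fluorescence quench of at least 8% versus neutral control, with both replicates also reaching 8%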;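 further: cells transiently co-express mutant CFTR-F508del with the halide-sensitive YFP; corrector assay measuring rescue of mutant channel to the surface after 24 h compound exposure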
S100A4 inh HTS: blocks human S100A4 binding to myosin IIA peptide. 0.14% of 360,000 active. inhibition, % at 10.7 µM. P26447. S100A4/TAMRA-MyoIIA peptide fluorescence polarization;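 active means mean inhibition of at least 70% across replicates, with every replicate also reaching that level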
Target sequence (P26447 whole entry, looked up): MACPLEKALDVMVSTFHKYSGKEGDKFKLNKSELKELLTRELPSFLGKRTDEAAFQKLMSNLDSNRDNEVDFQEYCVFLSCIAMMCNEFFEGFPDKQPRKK
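Test system – S100A4 monomer (human) · Compound – single-point compound testing · Schedule – 5 min incubation before reading · Probe or stimulus – TAMRA-labelled myosin IIA heavy-chain peptide probe, 5 nM · Benchmarks – neutral control DMSO, positive control TFP · Medium – Calcium-containing HEPES buffer, pH 7.2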
ERAP1 HTS inh: blocks human ERAP1 aminopeptidase activity. 0.15% of 340,000 active. Q9NZ08. inhibition, % at 10.7 µM. recombinant ERAP1, Leu-AMC fluorescence, 60 min;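 active means mean replicate inhibition of at least 30%, or all replicates individually reaching that 30% level; inactive means mean below 30% and not every replicate reaching it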
Ecoli rRNA inh: inhibitors of bacterial rRNA selective over humanized ribosomes | E. coli WT GFP vs humanized-ribosome RFP mutants, fluorescence, 24 h; hits give low values; DMSO median 0, no signal -100 | GFP signal change (wild-type ribosome), % (concentration not given with the values) | 1.6% of 350,000 active;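 active means significant combined selectivity score with lowered wild-type GFP, culture density cut under 30%, mutant RFP and density less affected; inactive means any of these conditions unmet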
SIRT5 inh: inhibitors of human sirtuin-5 desuccinylase; Q9NXA8; Purified SirT5, succinyl-peptide AMC, trypsin-coupled fluorescence; inhibition, % at 15 µM; 1.1% of 330,000 active; AID 652115; in the data active means inhibition above about 15%
Target sequence (Q9NXA8 whole entry, looked up): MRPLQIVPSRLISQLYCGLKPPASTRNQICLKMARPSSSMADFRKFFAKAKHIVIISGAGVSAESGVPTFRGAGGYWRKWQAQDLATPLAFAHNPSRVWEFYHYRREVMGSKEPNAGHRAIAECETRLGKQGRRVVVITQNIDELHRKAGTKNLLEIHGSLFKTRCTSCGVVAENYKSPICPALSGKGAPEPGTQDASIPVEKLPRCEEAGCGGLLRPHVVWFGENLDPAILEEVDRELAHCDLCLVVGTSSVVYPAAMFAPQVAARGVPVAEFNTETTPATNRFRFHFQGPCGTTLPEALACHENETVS
Of the large screens only hits and unclear results are named; the others gave an inactive call; ! = not confirmed by another sample.

C[C@@H]1CN([C@@H](C)CO)C(=O)c2cc(NS(=O)(=O)c3cccs3)ccc2O[C@@H](C)CCCCO[C@H]1CN(C)Cc1ccc(C(=O)O)cc1	none
Cc1ccc(S(=O)(=O)Nc2ccc3c(c2)C(=O)N([C@H](C)CO)C[C@@H](C)[C@@H](CN(C)C(=O)NC(C)C)OCCCC[C@@H](C)O3)cc1	S100A4 inh HTS 107
Cc1ccc(OCC(=O)Nc2ccc(S(=O)(=O)N(C)C3CCN(C)CC3)cc2)c(C)c1	ERAP1 HTS inh 90
COc1ccccc1C(=O)NC(=S)/C=C1/N(C)c2ccccc2C1(C)C	F508del corr 10.0 (no result: SIRT5 inh)
Cc1cccc(S(=O)(=O)N2C[C@@H]3[C@H](c4ccccc42)[C@@H](CO)N3CC2CCCC2)c1	none
COc1ccc(N2CC(C(=O)Nc3nc4ccc(F)cc4s3)CC2=O)c(OC)c1 (stereo unspecified)	Ecoli rRNA inh -30
CO[C@@H]1CN(C)C(=O)c2ccc(NC(=O)c3ccccn3)cc2OC[C@@H](C)N(C(=O)Nc2ccccc2Cl)C[C@H]1C	none (no result: S100A4 inh HTS, ERAP1 HTS inh, Ecoli rRNA inh, SIRT5 inh)
O=C(c1cc[n+]([O-])cc1)N1CCc2c([nH]c3ccccc23)C1c1ccccc1Cl (stereo unspecified)	Ecoli rRNA inh -30 (no result: F508del corr)
O=C1NC(=S)S/C1=C/c1ccc(OC(=O)c2ccco2)cc1	SIRT5 inh 81
CSc1ccc(-c2nc(CN3CCCCC3c3cccnc3)c(C)o2)cc1 (stereo unspecified)	Ecoli rRNA inh -21
CCCC(=O)NC(c1ccc(OC)cc1)c1c(O)ccc2ccccc12 (stereo unspecified)	Ecoli rRNA inh -27
O=C(Nc1ccccc1)ON=C1c2ccccc2-c2ccccc21	Ecoli rRNA inh -35.0
CCc1c(C)nc2ccc(Br)cc2c1SCCC#N	SIRT5 inh 112
C/C(N)=C(/C#N)C(=O)COC(=O)c1cccc2ccccc12	none
N#Cc1ccccc1COC(=O)c1cccc(S(=O)(=O)N2CCCC2)c1	Ecoli rRNA inh -29
CCC(=O)N1CC2(C1)[C@H](c1ccc(-c3ccc(F)cc3)cc1)[C@H](CO)N2S(C)(=O)=O	none
CC(=O)Nc1ccc(-c2csc(NC(=O)CCNC(=O)c3ccco3)n2)cc1	none
O=C(NCC1CC1)[C@@H]1[C@@H](CO)[C@@H]2Cn3c(cccc3=O)[C@@H]2N1C(=O)CC1CC1	none
Cc1ccc(S(=O)(=O)N(C)C[C@@H]2Oc3ccc(NC(=O)Cc4ccccc4)cc3C(=O)N([C@H](C)CO)C[C@@H]2C)cc1	none
Cc1cccc(S(=O)(=O)N2C[C@H]3[C@@H](c4ccccc42)[C@@H](CO)N3CC2CCCC2)c1	SIRT5 inh 15
CCCC#Cc1ccc2c(c1)O[C@H](CN(C)S(=O)(=O)c1cccc(OC)c1)[C@H](C)CN([C@H](C)CO)S2(=O)=O	SIRT5 inh 17!
COc1ccccc1CNC(=O)CSc1ccc(-c2ccccn2)nn1	none (no result: ERAP1 HTS inh)
CN(C)C(CNC(=O)CCc1nc2cc(Cl)ccc2n(Cc2ccccc2)c1=O)c1ccccc1 (stereo unspecified)	S100A4 inh HTS 190
NNc1nc2c(-c3ccc(F)cc3)nnn2c2ccccc12	Ecoli rRNA inh -17
C[C@H](CO)N1C[C@H](C)[C@H](CN(C)Cc2ccncc2)Oc2c(NS(C)(=O)=O)cccc2C1=O	none
O=C(NC1=NN(c2ccccc2)CC1)Nc1ccccc1F	Ecoli rRNA inh -32 (no result: ERAP1 HTS inh)
CNC[C@@H]1Oc2ccc(NC(=O)C3CCCCC3)cc2C(=O)N([C@H](C)CO)C[C@@H]1C	none (no result: SIRT5 inh)
CC(Cc1ccccc1)NC(=O)CC(c1ccccc1)c1ccccc1O (stereo unspecified)	none
O=C(CCNC(=O)c1ccco1)Nc1nc(-c2ccccc2)cs1	F508del corr 8.8 (no result: SIRT5 inh)
Cc1cccc(N=NC(=S)NNc2cccc(C)c2)c1	Ecoli rRNA inh -20
Cc1ccc(/C=C2/SC(=O)N(CC(=O)N3CCOCC3)C2=O)s1	S100A4 inh HTS 106
COc1ccc2c(c1)/C(=C/c1cc(OC)c(OC)c(OC)c1)C(=O)N2	F508del corr 13
COCc1c(C#N)c(NCCc2ccccc2)nc(C)c1[N+](=O)[O-]	none (no result: F508del corr)
CO[C@H]1CN(C)C(=O)c2cc(NS(=O)(=O)c3ccc(Oc4ccccc4)cc3)ccc2OC[C@H](C)NC[C@H]1C	SIRT5 inh 28
CO[C@H]1CC[C@@H]2CCN(C)C(=O)[C@H](C)[C@@H](OC)CN(C)C(=O)c3cc(C#N)ccc3OC[C@@H]1O2	none
CC(=O)Oc1ccc(/C=C2/SC(=S)N(Cc3ccccc3)C2=O)cc1	SIRT5 inh 16
C[C@H](CO)N1C[C@H](C)[C@@H](CN(C)S(=O)(=O)c2ccc(F)cc2)Oc2ccc(NC(=O)CCN3CCOCC3)cc2C1=O	SIRT5 inh 15!
COc1ccc(NC(=O)CN2C(=O)NC3(CCCCCCC3)C2=O)cc1	none
Cc1noc(C)c1S(=O)(=O)N(C)C[C@H]1Oc2ccc(NC(=O)Nc3ccc4c(c3)OCO4)cc2CC(=O)N([C@H](C)CO)C[C@@H]1C	none
O=C(N=Nc1c(O)[nH]c2ccc(Br)cc12)c1ccco1	none
COc1ccc(CCNC(=O)c2ccc(-c3ccc([N+](=O)[O-])cc3Cl)o2)cc1	Ecoli rRNA inh -23
COc1ccccc1S(=O)(=O)N1CCN(S(=O)(=O)c2cccs2)CC1	none
O=C(CNc1ccc(F)cc1Cl)Nc1cccc(S(=O)(=O)N2CCCCC2)c1	none (no result: Ecoli rRNA inh)
CO[C@@H]1CN(C)C(=O)c2cc(NS(=O)(=O)c3ccc(Cl)cc3)ccc2OC[C@@H](C)N(C)C[C@H]1C	none
C[C@@H]1CN([C@@H](C)CO)S(=O)(=O)c2ccc(-c3ccccc3)cc2O[C@@H]1CN(C)C(=O)c1ccc2c(c1)OCO2	SIRT5 inh 15.9
C[C@@H](NC(=O)C[C@@H]1C[C@H]2c3cc(NC(=O)C4CCC4)ccc3O[C@H]2[C@H](CO)O1)c1ccccc1	none
CNc1cncc(-c2cc(OC)ccc2OC)n1	none (no result: SIRT5 inh)
N#C[C@@H]1[C@@H](c2ccccc2C2=CCCCC2)[C@@H](CO)N1S(=O)(=O)c1ccccc1	none (no result: SIRT5 inh)
Cc1ncc(/C=C2\C(=O)Nc3ccccc32)[nH]1	Ecoli rRNA inh -19
O=C1/C(=C\c2ccc(O)cc2)SC(=S)N1Cc1ccccc1	F508del corr 26
CO[C@H]1CN(C)C(=O)c2ccc(NS(=O)(=O)c3ccccc3)cc2OC[C@@H](C)N(Cc2cccnc2)C[C@@H]1C	none
Cc1ccccc1-c1ccc2c(c1)O[C@H](CN(C)Cc1ccc(C(=O)O)cc1)[C@H](C)CN([C@H](C)CO)S2(=O)=O	none
CCOC(=O)c1sc(=S)n(C)c1NC(=O)c1ccc(OC)cc1	Ecoli rRNA inh -21
CCN(C(=O)COC(=O)CNC(=O)c1cccs1)c1c(N)n(Cc2ccccc2)c(=O)[nH]c1=O	none
CS(=O)(=O)Nc1cccc(NC(=O)c2cccc3c(-c4ccc(F)c(F)c4)coc23)c1	SIRT5 inh 15
